The results in this text go back to ChEMBL document CHEMBL4316609, “Chemical synthesis and functional characterization of a new class of ceramide analogues as anti-cancer agents” (Bioorg Med Chem, 2019).

Common to all, as to format: functional, cell-based
Experiment [1] relates to SW-620. The experiment can be described thus: Cytotoxicity against human SW620 cells measured after 48 hrs by MTT assay. The conditions noted are these: SW-620, 48 h. The procedure, abridged: (§1)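 Seeded at 7x10^3 cells/well and allowed 24 h to attach. Compounds added at final 0 to 200 μM and incubated 48 h. Viability read by MTT. IC50 taken as the concentration giving 50% growth inhibition; mean ± SD, N = 4.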
(In general: Formazan colour is commonly taken as a measure of viable cells.)

Experiment [2] has as its system A-431. The experiment can be described thus: Cytotoxicity against human A431 cells measured after 48 hrs by MTT assay. The conditions noted are these: A-431, 48 h. The procedure, abridged: as §1
Experiment [3] relates to SiHa. The experiment can be described thus: Cytotoxicity against human SiHa cells measured after 48 hrs by MTT assay. The procedure, abridged:
as §1

Experiment [4] has as its system HepG2. Nature of the experiment: Cytotoxicity against human HepG2 cells measured after 48 hrs by MTT assay. The conditions noted are these: HepG2, 48 h. The procedure, abridged: as §1
A short description of experiment [5]: Cytotoxicity against human SA cells measured after 48 hrs by MTT assay. The conditions noted are these: +SA cell. The gist of the method: as §1
Experiment [6] has as its system MCF7. The experiment can be described thus: Cytotoxicity against human MCF7 cells measured after 48 hrs by MTT assay. The conditions noted are these: MCF7, 48 h. The procedure, abridged:
as §1

Some results are limits rather than exact numbers.

In general, IC50 refers to the concentration that inhibits the measured activity by half. Low readings indicate greater potency in that assay, high ones weaker potency in that assay. For `CCCCCCCCCCCCNC(=O)[C@@H](NS(=O)(=O)c1ccc(C)cc1)[C@@H](C)O`, the IC50 in experiment [1] was found to be 25.6 µM; in experiment [2] it was 25.2 µM; in experiment [3], 31.6 µM; in experiment [4], 25.8 µM; in experiment [5], 27.2 µM; in experiment [6], 31.1 µM.
In experiment [1], `CCCCCCCCCCCCCCNC(=O)[C@@H](NC(=O)c1ccco1)[C@@H](C)O` gave an IC50 of 200 µM.
With `CCCCCCCCCCCCCCCCCCNC(=O)[C@@H](NS(=O)(=O)c1cccs1)[C@@H](C)O`, the 50% inhibitory concentration (IC50) in experiment [1], in experiment [5] and in experiment [6] was more than 200 µM throughout.
For `CCCCCCCCCCCCNC(=O)[C@@H](NC(=O)c1cc2ccccc2[nH]1)[C@@H](C)O`, the 50% inhibitory concentration (IC50) in experiment [1] worked out at 18.8 µM; in experiment [2], 10.3 µM; in experiment [3] it was 21.2 µM; in experiment [4] it was 12 µM; in experiment [5] it was 12.3 µM; in experiment [6] it was 12.3 µM.
As for `CCCCCCCCNC(=O)[C@@H](NC(=O)c1ccccc1)[C@@H](C)O`, the half-inhibitory concentration (IC50) came out at 200 µM in experiment [1], 61.3 µM in experiment [2] and 34.6 µM in experiment [5].
As to `CCCCCCCCCCCCCCCCCCNC(=O)[C@@H](NC(=O)c1cc2ccccc2n1C)[C@@H](C)O`, the IC50 in experiment [1] was 124 µM; in experiment [2], 61 µM; in experiment [5], 36.4 µM; in experiment [6], 36.4 µM.
As for `CCCCCCCCNC(=O)[C@@H](NC(=O)c1ccco1)[C@@H](C)O`, the IC50 in experiment [1] is 200 µM; in experiment [2], 64.5 µM; in experiment [5] it was 64.7 µM; in experiment [6], 91.8 µM.
Consider `CCCCCCCCCCCCCCNC(=O)[C@@H](NC(=O)/C=C/c1ccccc1)[C@@H](C)O`, for which the IC50 in experiment [1] amounted to 200 µM; in experiment [2], 64.9 µM; in experiment [3], 35.8 µM; in experiment [5], 80.9 µM; in experiment [6], 64.6 µM.
Take `C/C=C/C=C/C(=O)N[C@H](C(=O)NCCCCCCCCCCCCCC)[C@@H](C)O`: the IC50 stood at 200 µM in experiment [1] and 27.8 µM in experiment [6].
`CCCCCCCCCCCCNC(=O)[C@@H](NC(=O)/C=C/c1ccccc1)[C@@H](C)O` gave a half-inhibitory concentration (IC50) in experiment [1] of 200 µM.
As for `C/C=C/C=C/C(=O)N[C@H](C(=O)NCCCCCCCCCCCC)[C@@H](C)O`, the IC50 in experiment [1] was 200 µM; in experiment [6] it was 37.1 µM.
For the compound `CCCCCCCCCCCCNC(=O)[C@@H](NC(=O)c1cc2ccccc2n1C)[C@@H](C)O`, the IC50 in experiment [1] is more than 200 µM; in experiment [5], 31.3 µM; in experiment [6], 31.3 µM.
Turning to `CCCCCCCCCCCCCCNC(=O)[C@@H](NC(=O)c1ccccc1)[C@@H](C)O`, the IC50 in experiment [1] was 200 µM; in experiment [4] it was 54.2 µM; in experiment [5], 56 µM; in experiment [6] it was 24.8 µM.
As to `CCCCCCCCCCCCCCCCCCNC(=O)[C@@H](NC(=O)c1cccs1)[C@@H](C)O`, the IC50 in experiment [1] is 200 µM; in experiment [2], 33.3 µM; in experiment [4], 92 µM; in experiment [5] it was 53.5 µM; in experiment [6], 25.7 µM.
Regarding `CCCCCCCCCCCCCCCCCCNC(=O)[C@@H](NC(=O)/C=C/c1ccccc1)[C@@H](C)O`, the concentration for half-maximal inhibition (IC50) came to 200 µM in experiment [1], 35.9 µM in experiment [3], 47.1 µM in experiment [5] and 39.2 µM in experiment [6].
With `CCCCCCCCCCCCCCCCCCNC(=O)[C@@H](NC(=O)c1cc2ccccc2o1)[C@@H](C)O`, the 50% inhibitory concentration (IC50) in experiment [1] is more than 200 µM; in experiment [2], 78.8 µM.
In the case of `CCCCCCCCCCCCCCCCCCNC(=O)[C@@H](NC(=O)Cc1c[nH]c2ccccc12)[C@@H](C)O`, the half-maximal inhibitory concentration (IC50) in experiment [2] worked out at 31.8 µM; in experiment [3], 65.8 µM; in experiment [4] it was 57.6 µM; in experiment [5], 54.9 µM; in experiment [6], 37.3 µM.
As to `CCCCCCCCCCCCCCCCCCNC(=O)[C@@H](NC(=O)c1ccccc1)[C@@H](C)O`, the IC50 in experiment [1] was 200 µM; in experiment [3], 38.2 µM; in experiment [5], more than 400 µM; in experiment [6], 31.8 µM.
